Article PMC3564407 (The Febs Journal, 2012)
Square brackets hold non-standard residues; d marks the D form. Ends that are not written are not given here. Peptide text beside a SMILES is read from it. pGlu = O=C1CC[C@@H](C(=O)O)N1

How the values were obtained:
[1] = target: T1, Drosophila melanogaster AnCE (Drosophila melanogaster, UniProt Q10714); assay: Inhibition of Ang I to Ang II conversion by AnCE; type: biochemical; settings: pH 7.5, read-out: % inhibition of the conversion of Ang I to Ang II
T1 sequence (Q10714 18-615): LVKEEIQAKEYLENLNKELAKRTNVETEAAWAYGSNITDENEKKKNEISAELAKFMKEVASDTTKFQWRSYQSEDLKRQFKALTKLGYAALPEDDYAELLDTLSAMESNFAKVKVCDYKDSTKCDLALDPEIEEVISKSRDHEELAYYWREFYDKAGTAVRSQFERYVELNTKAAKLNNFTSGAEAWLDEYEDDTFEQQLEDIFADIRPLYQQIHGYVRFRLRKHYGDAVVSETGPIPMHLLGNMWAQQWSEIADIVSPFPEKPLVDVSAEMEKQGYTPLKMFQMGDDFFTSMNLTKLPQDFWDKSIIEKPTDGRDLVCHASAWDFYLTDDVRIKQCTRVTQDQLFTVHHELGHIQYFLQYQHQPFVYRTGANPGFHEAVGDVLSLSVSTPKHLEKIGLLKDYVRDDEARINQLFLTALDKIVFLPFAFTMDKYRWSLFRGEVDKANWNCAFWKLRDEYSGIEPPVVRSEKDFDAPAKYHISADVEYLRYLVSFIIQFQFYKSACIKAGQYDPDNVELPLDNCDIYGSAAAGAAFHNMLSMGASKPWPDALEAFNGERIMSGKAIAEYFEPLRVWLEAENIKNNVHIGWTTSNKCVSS
Outline: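 Recombinant D. melanogaster AnCE expressed in P. pastoris and purified by hydrophobic interaction and size-exclusion chromatography; diluted to 250 ng·μL−1 in reaction buffer containing 0.1 mg·mL−1 BSA. Reaction buffer is 0.1 m Hepes pH 7.5, 10 μm ZnSO4, 0.15 m NaCl, with Ang I (100 μm final) as substrate. Ang I consumption was quantified by HPLC-UV at 214 nm without and with 100 μm (initial) Ang II.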

[2] = target: T1, Drosophila melanogaster AnCE; assay: Inhibition of AnCE with Abz-YRK; type: biochemical
[3] = target: T1, Drosophila melanogaster AnCE; settings: ref [17]; cited from earlier work
ACE N- and C-domains = settings: mice; ref [7],[8]; cited from earlier work
ACE N-domain = settings: ref [9],[10]; cited from earlier work

Compound: CC[C@H](C)[C@H](NC(=O)[C@H](Cc1ccc(O)cc1)NC(=O)[C@@H](NC(=O)[C@H](CCCNC(=N)N)NC(=O)[C@@H](N)CC(=O)O)C(C)C)C(=O)N[C@@H](Cc1c[nH]cn1)C(=O)N1CCC[C@H]1C(=O)N[C@@H](Cc1ccccc1)C(=O)O [Ang II, angiotensin II]
- inhibition at 100 µM [1]: 73%

Compound: CC[C@H](C)[C@H](NC(=O)[C@H](CCCCN)NC(=O)[C@@H]1CCCN1C(=O)[C@H](CCCNC(=N)N)NC(=O)[C@@H]1CCCN1C(=O)[C@@H]1CCCN1C(=O)[C@H](CC(C)C)NC(=O)CNC(=O)[C@@H]1CCC(=O)N1)C(=O)N1CCC[C@H]1C(=O)N1CCC[C@H]1C(=O)O [BPPb, bradykinin-potentiating peptide-b] ([pGlu]GLPPRPKIPP-OH)
- Ki [2]: 107 µM

Compound: DRVYIHPFHL [Ang I, angiotensin I]
- cleavage by AnCE [3]: converts Ang I to Ang II
- in vivo conversion to Ang II by ACE domain (ACE N- and C-domains): the C-domain is primarily responsible

Compound: N-acetyl Ser–Asp–Lys–Pro
- degradation by ACE domain (ACE N-domain): the N-domain is solely responsible

Compound: RPPGFSPFR [BK, bradykinin]
- cleavage by AnCE [3]: inactivates BK
- cleavage efficiency by ACE domains (ACE N- and C-domains): cleaved with similar efficiency by both domains
